# Rtt109 Vps75: inhibitors of Candida albicans Rtt109/Vps75 histone acetyltransferase; Q5AAJ8; purified Rtt109/Vps75, ThioGlo CoA-SH fluorescence, 4 h; inhibition, % at 34.9 µM; 0.16% of 330,000 active; AID 540336;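 active = inhibition of at least 50% in every replicate; inconclusive = best replicate reaches 50% inhibition but some replicates fall short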
# Target sequence (Q5AAJ8 whole entry, looked up): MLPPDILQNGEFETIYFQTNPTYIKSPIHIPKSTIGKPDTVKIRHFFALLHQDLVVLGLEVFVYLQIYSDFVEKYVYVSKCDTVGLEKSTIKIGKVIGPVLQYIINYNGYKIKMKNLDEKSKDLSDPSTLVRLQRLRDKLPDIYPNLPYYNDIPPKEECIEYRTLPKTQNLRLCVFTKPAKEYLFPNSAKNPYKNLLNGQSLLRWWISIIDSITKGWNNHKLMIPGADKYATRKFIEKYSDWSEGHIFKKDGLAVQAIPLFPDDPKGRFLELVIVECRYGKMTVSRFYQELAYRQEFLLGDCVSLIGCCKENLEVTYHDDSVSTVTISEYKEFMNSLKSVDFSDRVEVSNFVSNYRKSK
# SR-BI DiI inh: mouse SR-BI HDL lipid transfer inhibition | Q61009 | inhibition, % at 12.5 µM | 0.96% of 320,000 active | ldlA[mSR-BI] CHO cells, DiI-HDL uptake fluorescence, 3 h;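 active = mean replicate inhibition of at least 70% and a set share of replicates each scoring 70 or more; inconclusive = meets just one of the two criteria; inactive = fails both criteria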;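 also: 0% = median of neutral control wells and 100% = median of positive control wells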
# SR-BI DiI-HDL act: activators of SR-BI mediated HDL lipid uptake; 0.096% of 320,000 active; CHO ldlA[mSR-BI] cells, DiI-HDL uptake fluorescence, 3 h; 100 = double the neutral-control signal; activation, % at 12.5 µM; AID 504775;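 active = mean replicate activation of at least 60% and every replicate at or above 60%; inconclusive = mean or all-replicate condition met, but not both; inactive = mean below 60% and not all replicates reaching 60%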;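 also: 0% = median plate neutral-control signal and 100% = twice that signal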
#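 Material: SR-BI-overexpressing, LDLR-lacking CHO cells; schedule: compound exposure 3 h, 37 °C; reagent: DiI-labelled HDL at 10 µg/mL final; technique: bottom-read fluorescence, 550/595 nm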
# HIV Env fusion: blocks HIV Env-driven cell-cell fusion | inhibition, % at 12.3 µM | HeLa-JRFL Env/CEM21 cell fusion, luciferase | 1.1% of 360,000 active | AID 651610;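 active = mean replicate inhibition score of at least 50 and every replicate individually at or above 50; inconclusive = only one of the two criteria met; inactive = mean below 50 and not all replicates reaching 50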;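 also: 0% = plate neutral controls and 100% = maraviroc near 300 nM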
# PglD inh: blocks C. jejuni PglD acetyltransferase activity; purified PglD enzyme, DTNB colorimetric CoA detection; inhibition, % at 12.5 µM; 0.098% of 360,000 active; in the data active = inhibition above about 16%, passing the limit was not always enough; inconclusive = no clear call, values can overlap the other calls
# N-glyco inh: blocks N-linked glycosylation in D54 reporter cells. D54 ERlucT glycosylation luciferase reporter, 24 h; percent of 100 nM tunicamycin response. reporter increase, % at 12.5 µM. 0.23% of 360,000 active;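 active = mean luciferase reporter signal, scaled so untreated is 0 and the glycosylation-blocking control 100, at or above a set limit in every replicate; inconclusive = mean reaches the limit but not every replicate does; inactive = mean below the limit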;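 also: luciferase carries N-glycosylation sites so blocking glycosylation raises the light; 0% = median of neutral control wells and 100% = median of 100 nM tunicamycin wells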
# * hit, by the source's call; ? = inconclusive; . = no result given; [ ] = another dose, or the depositor's remark. An excerpt weighted towards active compounds, which were near 1.9% of everything screened.
SMILES,Rtt109 Vps75,SR-BI DiI inh,SR-BI DiI-HDL act,HIV Env fusion,PglD inh,N-glyco inh
COc1ccc(NC(=O)C2CCN(C(=O)C3CC(=O)N(c4ccc(C)cc4)C3)CC2)cc1 (stereo not given),1.3,20.0,-20.0,-4.3,1.6,-0.5
O=C(NC1C=CS(=O)(=O)C1)c1sc2ccccc2c1Cl (stereo not given),-4.6,1.0,-1.0,.,-1.7,31.6*
COC(=O)[C@]12C[C@H](CC(=O)NCc3ccc(OC)c(OC)c3)C(=O)N(Cc3ccccc3)C1=C[C@H](C(C)(C)C)O[C@@H]2C,.,.,.,87.7*,.,.
O=C(NCc1cccs1)C(Cc1ccccc1)NS(=O)(=O)c1cccs1 (stereo not given),-0.3,-0.4,0.4,55.5*,-4.1,-1.4
COc1cccc(N2CCN(C(=O)CN3C(=O)NC4(CCCC4)C3=O)CC2)c1,-0.1,12.1,-12.1,1.0,-3.4,1.6
Cc1ccc(S(=O)(=O)N(C)C[C@@H]2OCc3ccccc3-c3c(n(C)c4ccccc34)C(=O)N([C@H](C)CO)C[C@@H]2C)cc1,.,.,.,95.0*,.,-3.1
CCCC#Cc1ccc2c(c1)O[C@H](CN(C)Cc1ccccc1)[C@H](C)CN([C@H](C)CO)S2(=O)=O,.,.,.,5.2[16.7 µM],.,.
C[C@@H]1CN([C@@H](C)CO)C(=O)c2cc(N(C)C)ccc2O[C@@H](C)CCCCO[C@H]1CN(C)C,.,.,.,0.9[16.7 µM],.,.
COc1cccc(C(=O)Nc2ccc3c(c2)C(=O)N(C)[C@@H]2CC[C@@H](CC(=O)NCC4CC4)O[C@H]2CO3)c1,.,.,.,-6.3[16.7 µM],1.8,.
O=C(Nc1ccccc1)Nc1cc(Cl)cc(Cl)c1,13.2,43.7,-43.7,.,-3.5,-4.2
COCC(=O)Nc1ccc2c(c1)[C@@H]1C[C@H](CC(=O)N3CCN(C)CC3)O[C@@H](CO)[C@@H]1O2,.,.,.,-7.3[16.7 µM],4.1,.
COc1ccccc1CNc1ncnc2cc(Cl)ccc12,-15.8,20.1,-20.1,11.5,.,-0.1
COC(=O)C[C@@H]1C[C@H]2c3cc(NC(=O)NC4CCCCC4)ccc3O[C@H]2[C@H](CO)O1,.,.,.,4.0[16.7 µM],0.5,.
CS(=O)(=O)N1[C@@H]2c3ccc(-c4ccc(F)cc4)c(=O)n3C[C@@H]2[C@@H](CO)[C@@H]1C(=O)O,.,.,.,-4.2[16.7 µM],-3.3,.
COc1ccc(N2CC(C)Cn3c2nc2c3c(=O)n(Cc3ccccc3)c(=O)n2C)c(OC)c1 (stereo not given),10.9,11.5,-11.5,19.8,2.1,-1.5
C[C@H](CO)N1C[C@H](C)[C@@H](CN(C)CC2CCOCC2)Oc2ncc(C#Cc3ccccc3)cc2C1=O,.,.,.,11.4[16.7 µM],0.7,.
O=C1N(c2ccccc2)C[C@@H]2C[C@@H](c3cc4ccccc4o3)N3CCC[C@@]123,0.8,-3.2,3.2,76.0*,.,-18.2
Oc1ccccc1/C=N/NC(=S)NC1CC2CCC1C2 (stereo not given),1.9,76.1*,-76.1,-23.3,-0.3,0.0
CCOC(=O)c1cc2sccc2n1CC(=O)N1c2ccccc2CC1C (stereo not given),-7.4,2.4,-2.4,-107.4,.,376.6*
COC(=O)c1cc2c(ccn2-c2ccc(F)cc2)n1Cc1ccc(OC)cc1,7.0,68.4,-68.4,-0.3,.,-4.0
COc1ccc2c(c1)[C@]1(C(=O)N2C)C2=C(CCCC2=O)Oc2cc(C)oc(=O)c21,.,.,.,64.7*,.,.
CN(C(=O)CCc1nc(-c2ccccc2F)no1)c1ccccc1,54.8*,.,.,2.5,.,-3.2
C/C=C/c1ccc2c(c1)O[C@H](CN(C)C(C)=O)[C@@H](C)CN([C@@H](C)CO)S2(=O)=O,.,.,.,-4.3[16.7 µM],-4.0,.
CC1C(=O)NN=C1c1ccc([N+](=O)[O-])cc1 (stereo not given),10.8,-8.7,8.7,-242.2,.,-0.1
Nc1cc2c3c(cccc3c1)C(=O)N(CCN1CCCC1)C2=O,2.0,-8.5,8.5,-57.0,2.2,?
SMILES,Rtt109 Vps75,SR-BI DiI inh,SR-BI DiI-HDL act,HIV Env fusion,PglD inh,N-glyco inh
COc1ccc2c(c1)[C@H]1[C@H](CO2)[C@H](c2ccccc2)[C@]2(C)C(=O)Nc3ccc(C)cc3C(=O)N12,6.0,-17.1,17.1,-14.7,0.1,57.8*
Cc1cc(C)c2c(=O)n(CC(=O)Nc3cccc(Cl)c3C)sc2n1,150.2*,-14.7,14.7,-6.4,-0.6,2.8
Cc1c(NS(=O)(=O)c2ccc3c(c2)OCCO3)cccc1-c1nc2cccnc2s1,19.0,-5.4,5.4,44.4*,1.2,-4.5
COc1ccc(NC(=S)Nc2cccc(C(C)=O)c2)cc1OC,3.6,73.4*,-73.4,20.1,.,2.2
COc1ccccc1NC(=O)Nc1nc(CC(=O)N2CCN(c3ccccc3F)CC2)cs1,42.2,80.3*,-80.3,1.7,-3.4,-4.4
CCN(CC)S(=O)(=O)c1ccc2oc(C(=O)NCc3ccc(C)cc3)c(C)c2c1,5.9,75.7*,-75.7,.,5.0,-3.6
COc1ccc(CCC(=O)Nc2cccc(S(=O)(=O)N3CCCCCC3)c2)cc1OC,-4.9,61.3,-61.3,.,3.6,-2.8
CCC(=O)N(C)C[C@@H]1Oc2cc(C#Cc3ccccc3)ccc2S(=O)(=O)N([C@@H](C)CO)C[C@H]1C,.,.,.,59.3*[16.7 µM],1.3,.
COCCNC(=O)C1=C(N)C(C(=O)Nc2ccc(C)c(S(=O)(=O)N3CCCCC3)c2)SC1=Nc1ccc(C)cc1C (stereo not given),57.8*,39.1,-39.1,.,0.8,-4.3
Cc1ccccc1S(=O)(=O)NCC[C@@H]1CC[C@H](NC(=O)C2CCCC2)[C@@H](CO)O1,.,.,.,15.1[16.7 µM],2.7,.
COc1cccc2c1cc1c(=O)n(CC(=O)N3CCCC3)nc(C)n12,-5.8,-10.6,10.6,-13.7,1.8,1.2
Cc1ccc(NC(=O)CSc2nn(-c3ccc(Cl)cc3)c(=S)s2)cc1S(=O)(=O)N(C)C,1.1,.,.,82.7*,-0.9,-5.0
CCCC[C@H](CN(N=O)[C@@H](Cc1ccccc1)CN(C)N=O)N(CCc1ccccc1)N=O,5.9,9.5,-9.5,88.4*,0.9,-6.7
CO[C@H]1CN(C)C(=O)c2cc(NC(=O)c3ccccc3)ccc2OC[C@H](C)N(C)C[C@H]1C,.,.,.,.,0.6,.
CC(C)C#Cc1ccc2c(c1)O[C@@H](CN(C)C(=O)Cc1ccccn1)[C@H](C)CN([C@@H](C)CO)S2(=O)=O,.,.,.,2.7[16.7 µM],-1.7,.
CCc1sc(C(=O)Nc2ccc(N3CCOCC3)cc2)cc1C,-0.9,74.7*,-74.7,-4.7,-1.8,1.2
Cc1nn(Cc2c(F)c(F)c(F)c(F)c2F)c(C)c1NC(=O)c1cccc(COc2ccc(Cl)cc2)c1,4.5,50.4,-50.4,62.6*,-0.2,-3.6
C=CCN(c1ccccc1)S(=O)(=O)c1cccc(C(=O)NNC(=O)c2ccccc2O)c1,-2.6,87.5*,-87.5,-1.3,-6.0,-9.4
